Experimental data: ChEMBL document CHEMBL1152296, “Fragment-based design of small molecule X-linked inhibitor of apoptosis protein inhibitors” (J Med Chem, 2008)
Blank lines part the entries; values can stand above or below the molecule they belong to. The source made the active and inactive calls. No cut-off for these calls is given here.

Key:
MDA-MB-231 [1] = assay: Sensitization of 120 ng/mL TRAIL-induced apoptosis in human MDA-MB-231 cells assessed as combination index at 12 uM after 24 hrs by ATPlite assay; type: functional
MDA-MB-231 [2] = assay: Sensitization of 130 ng/mL TRAIL-induced apoptosis in human MDA-MB-231 cells assessed as combination index at 13 uM after 24 hrs by ATPlite assay; type: functional
MEF [3] = assay: Inhibition of wild type MEF proliferation assessed as cell viability at 5 to 45 uM after 24 hrs by ATPlite assay relative to control; type: cell-based; details: mouse
[4] = Stability in human plasma by LC/MS/MS analysis; type: ADME, cell-free; details: read-out: Stability
Method in brief: (§1)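 Incubation in human plasma at 37 °C for 15, 60 and 120 min. Quantitation by LC/MS/MS in MRM mode, with results expressed as percent remaining of initial concentration.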

Plasma = assay: Stability in human plasma assessed as compound remaining by LC/MS/MS analysis; type: ADME, cell-free; method in brief: as §1
[5] = Metabolic stability in liver microsomes assessed as half life after 30 mins by LC/MS/MS analysis in presence of NADPH; type: ADME, Microsome
[6] = Metabolic stability in liver microsomes assessed as intrinsic clearance after 30 mins by LC/MS/MS analysis in presence of NADPH; type: ADME, Microsome; details: 0.5 h
[7] = Permeability by PAMPA method; type: ADME
[8] = Apparent solubility after 1 day by nephelometry-based method; type: physicochemical
Method in brief: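 DMSO stock at 10 mM prepared on day 1. Tested at 8 concentrations in triplicate. Assay run on day 1 and read on day 2.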

MEF [9] = assay: Inhibition of XIAP knockout MEF proliferation assessed as cell viability after 24 hrs by ATPlite assay relative to control; type: functional, cell-based; details: Mus musculus
MDA-MB-231 [10] = assay: Increase in caspase-3 activation in human MDA-MB-231 cells at 5 to 20 uM after 24 hrs by MSD assay; type: functional, cell-based
MDA-MB-231 [11] = assay: Sensitization of 50 ng/mL TRAIL-induced apoptosis in human MDA-MB-231 cells assessed as combination index at 5 uM after 24 hrs by ATPlite assay; type: functional
MDA-MB-231 [12] = assay: Sensitization of 90 ng/mL TRAIL-induced apoptosis in human MDA-MB-231 cells assessed as combination index at 9 uM after 24 hrs by ATPlite assay; type: functional
MDA-MB-231 [13] = assay: Sensitization of 100 ng/mLTRAIL-induced apoptosis in human MDA-MB-231 cells assessed as combination index at 10 uM after 24 hrs by ATPlite assay; type: functional
MDA-MB-231 [14] = assay: cells; details: Homo sapiens, MDA-MB-231, 48 h
[15] = molecular target: E3 ubiquitin-protein ligase XIAP (Homo sapiens, UniProt P98170); assay: Binding affinity to histidine6-tagged human XIAP Bir3 domain expressed in Escherichia coli BL21(DE3)
Method in brief: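 Binding to 15N-labelled Bir3 was measured by 2D [15N,1H]-HSQC NMR titration at 300 K. Samples held 0.1 mM protein in 100 mM potassium phosphate pH 7.0 with 5% DMSO and 7% D2O. At least six ligand concentrations were used. Kd came from a non-linear least-squares fit of fractional shift change (p) against ligand concentration.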

E3 ubiquitin-protein ligase XIAP, sequence (P98170 whole entry, the tested form may be a part): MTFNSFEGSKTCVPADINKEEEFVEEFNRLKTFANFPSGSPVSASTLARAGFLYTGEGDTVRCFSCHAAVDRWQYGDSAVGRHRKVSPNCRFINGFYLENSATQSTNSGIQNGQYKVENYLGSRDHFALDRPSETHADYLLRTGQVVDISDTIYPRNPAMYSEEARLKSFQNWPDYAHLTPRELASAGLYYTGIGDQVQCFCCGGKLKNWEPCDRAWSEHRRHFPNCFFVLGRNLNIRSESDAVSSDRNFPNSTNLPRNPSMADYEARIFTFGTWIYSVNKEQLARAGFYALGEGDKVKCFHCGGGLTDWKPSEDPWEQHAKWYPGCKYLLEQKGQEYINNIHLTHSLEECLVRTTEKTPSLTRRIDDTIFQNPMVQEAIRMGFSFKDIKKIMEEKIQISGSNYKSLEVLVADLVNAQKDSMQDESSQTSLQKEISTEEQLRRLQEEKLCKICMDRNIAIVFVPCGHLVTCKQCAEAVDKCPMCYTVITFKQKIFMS

half-life [4]: > 120 min | Stability (Plasma): 93.9% | half-life [5]: 14.5 min | clearance [6]: 47.7 µL/min/mg | permeability [7]: 27% | solubility kinetic at 24 h [8]: > 100 µg/mL
Structure (SMILES): CN[C@@H](C)C(=O)Nc1ccc(Oc2ccc(OC)cc2)c(C(=O)NCc2csc(-c3cccs3)n2)c1
Activity (MDA-MB-231 [1]): 0.27 | Activity (MDA-MB-231 [2]): 0.32 | Activity (MEF [3]): Toxic | Activity (MEF [9]): Active | Activity (MDA-MB-231 [10]): Active | Activity (MDA-MB-231 [11]): 0.44 | Activity (MDA-MB-231 [12]): 0.4 | Activity (MDA-MB-231 [13]): 0.41

IC50 (MDA-MB-231 [14]): > 50 µM
Structure (SMILES): CC[C@H](C)[C@H](NC(=O)[C@@H]1CCCN1C(=O)[C@@H](NC(=O)[C@H](C)N)C(C)C)C(=O)O

Kd [15]: 200 µM
Structure (SMILES): C[C@H](N)C(=O)Nc1ccc(Oc2ccccc2Cl)cc1
